Experimental data from different studies.
Protocols differ between the studies behind these lines.
Target: Serine-protein kinase ATM (ATM, Homo sapiens, UniProt Q13315)

SMILES	test	setting	endpoint	result
Cc1ccc(NC(=O)c2ccc(C)c(C(F)(F)F)c2)cc1C#Cc1nn(C2CCC(O)CC2)c2ncnc(N)c12 (centres unmarked)	cell-free assay	10 µM	remaining signal	102%
Cc1ccc(C(=O)NCc2ccsc2)cc1C#Cc1cn(C(C)C)c2ncnc(N)c12	enzyme activity, inhibitor	1 µM	activity vs control	101%
CCCCNc1ncc2c(-c3ccc(F)cc3)nn(C[C@H]3CC[C@H](N)CC3)c2n1	target engagement in cells, inhibitor, chemoproteomics	20 mM	inhibition	57.4%
Cc1cc(NC(=O)c2cccc3cc(-c4cccc5[nH]nc(N)c45)ccc23)ccc1F	enzyme activity, inhibitor	0.1 µM	activity vs control	94%
CN1CC(Oc2cnc(C#N)cc2-c2ccn3nc(NC(=O)C4CC4)cc3c2)C1	enzyme activity, inhibitor	1 µM	inhibition	14%
Cc1cnc(NC2CCOCC2)nc1-n1cnc(C(=O)NC(CN)c2cc(F)cc(Cl)c2)c1 (centres unmarked)	enzyme activity, inhibitor, radiometric	1 µM	remaining activity	102%
COc1cccc2c(NCc3ccccc3)nc(-n3c(N)nc4ccccc43)nc12	target engagement in cells, inhibitor, chemoproteomics	20 mM	inhibition	-4.3%
COc1cc(Cl)c(C(=O)N[C@@H](CN[C@H]2CC[C@@H](N)CC2)Cc2ccc(C#N)cc2)cc1-c1ccc(CN[C@H](C)c2ccc(C)cc2)o1	enzyme activity, inhibitor	1 µM	remaining activity	106%
